Results: PMC10878326 (Cell chemical biology, 2023)

Key:
NR1D2 = experiment: Western blot of NR1D2 protein in uninfected HC-04 cells; assay type: cell-based, human; details: uninfected HC-04, 1x to 10x IC50, 48 hours
In short: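 Uninfected HC-04 cells were exposed 48 h to varying concentrations of test compound or NR1D2 inhibitor, then lysed. Protein was measured by DC assay, resolved by SDS-PAGE and transferred to nitrocellulose. Blots were blocked 1 h in 5% blocker and probed with anti-NR1D2 at 1:1000. Levels were expressed relative to beta actin.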

[1] = system: P. berghei schizonts in HC-04 cells; experiment: Confocal imaging of P. berghei infected HC-04 cells treated with compound; assay type: cell-based, Plasmodium berghei; details: HC-04, 1x and 2x IC50, 48 hpi
In short: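 HC-04 cells were seeded at 16,000 cells/well on poly-L-lysine-coated chamber slides and pretreated 24 h with test compound, NR1D2 inhibitor or DMSO. They were then infected with P. berghei Luc sporozoites (MOI 1:1), with treatment kept to 48 hpi. Cells were fixed in 4% PFA, permeabilised with 0.1% Triton X-100 and blocked in 1% BSA. Staining: anti-UIS4 1:1000 overnight at 4 °C, anti-NR1D2 1:500, LipidTOX 1:500 and DAPI. Imaging was at 63x oil. Merozoites per schizont were counted. Two biological replicates; one-way ANOVA with Dunnett's test.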

[2] = system: lipid droplets in uninfected HC-04 cells; experiment: HCS LipidTOX lipid droplet staining in uninfected HC-04 cells; assay type: cell-based, human
P. berghei liver stages = experiment: P. berghei luciferase liver stage assay; assay type: cell-based, Plasmodium berghei; details: IC50 used to set 1x and 2x treatment of HC-04 cells
[3] = system: P. falciparum asexual blood stages; details: cited from earlier work
[4] = system: P. berghei in NR1D2 knockdown lines; experiment: Parasite development IC50 shift in NR1D2 shRNA knockdown cells; assay type: cell-based, Plasmodium berghei; details: stable shRNA knockdown, luciferase after 48 hours
[5] = system: P. berghei infected HepG2 cells; experiment: Cell Painting morphological profile compared with landmark compound set; assay type: cell-based, human
NR1D2 transcript = experiment: qPCR of NR1D2 transcript in treated HC-04 cells; assay type: cell-based, human; details: HC-04, post treatment 48h
In short: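 HC-04 cells were treated 48 h with varying concentrations of test compound or NR1D2 inhibitor. Cells were harvested, RNA was extracted, and NR1D2 transcript was quantified by qPCR with gene-specific primers.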

For `CN1CCN(Cc2cc(CNC3(c4ccccc4F)CCCC3)ccc2O)CC1` [ARN5187, reference compound], the “NR1D2 protein expression level (western blot)” value (from here on “NR1D2 protein expression level”) (NR1D2) was “no changes in protein expression levels” and the “number of merozoites per schizont relative to DMSO” value [1] was “lower number of merozoites per schizont”.

For `CC1(C)c2nc(-c3ccc(F)cc3)c(Nc3ccc(Cl)cc3)n2CCN1C(=O)CN` [GNF179], the “HCS lipid tox staining intensities” value [2] was “did not observe any significant changes”.

In the case of `Cc1cc(C(=O)Oc2ccccc2C(N)=O)c(C)n1Cc1ccco1` [MMV1088447], the IC50 (P. berghei liver stages) is listed as 1.05 ± 0.29 µM, the “activity against asexual blood stages” value [3] is listed as “little activity” and the “difference in IC50 in NR1D2 knockdown lines relative to wild type cells” value [4] is listed as “did not see any differences”. The “morphological profile similarity / inferred host pathway” value [5] was “phenocopied treatment with tamoxifen, endoxifen and lichochalcone A”, the “NR1D2 protein expression level” value (NR1D2) was “dose dependent reduction” and the “NR1D2 RNA expression levels” value (NR1D2 transcript) was “no significant changes”. The “number of merozoites per schizont relative to DMSO” value [1] was “significant reduction” and the “parasite size relative to DMSO controls” value [1] was “smaller”.

In the case of `N#CC(C(=O)c1cc(S(=O)(=O)N2CCc3ccccc3C2)ccc1Cl)c1ccccn1` (stereo not shown) [MMV1346624], the IC50 (P. berghei liver stages) is given as 1.04 ± 0.73 µM, the “activity against asexual blood stages” value [3] is given as “little activity” and the “difference in IC50 in NR1D2 knockdown lines relative to wild type cells” value [4] is given as “did not see any differences”. The “morphological profile similarity / inferred host pathway” value [5] was “phenocopied treatment with tamoxifen, endoxifen and lichochalcone A”, the “NR1D2 protein expression level” value (NR1D2) was “dose dependent reduction” and the “NR1D2 RNA expression levels” value (NR1D2 transcript) was “no significant changes”. The “number of merozoites per schizont relative to DMSO” value [1] was “significant reduction” and the “parasite size relative to DMSO controls” value [1] was “smaller”.

For `Cc1cccc2sc(C(=O)NCc3cccc(NS(N)(=O)=O)c3)c(Cl)c12` [MMV1452174], the “morphological profile similarity / inferred host pathway” value [5] was “potential modulator of the host S1P pathway” and the “HCS lipid tox staining intensities” value [2] was “did not observe any significant changes”.

For `O=C1C(O)=C([C@H]2CC[C@H](c3ccc(Cl)cc3)CC2)C(=O)c2ccccc21` [atovaquone], the “HCS lipid tox staining intensities” value [2] was “did not observe any significant changes”.
